According to ChEMBL document CHEMBL4190320, “Clathrodin, hymenidin and oroidin, and their synthetic analogues as inhibitors of the voltage-gated potassium channels” (Eur J Med Chem, 2017):
The source made the active and inactive calls. No cut-off for these calls is given here.

Assays:
[1] = biological target: Potassium voltage-gated channel subfamily A member 5 (Rattus norvegicus) (UniProt P19024); assay: Inhibition of rat Kv1.5 expressed in Xenopus laevis oocytes at 1 uM at -90 mV holding potential by two-electrode voltage clamp assay relative to control; assay type: cell-based
Potassium voltage-gated channel subfamily A member 5 (Rattus norvegicus), sequence (P19024 whole entry): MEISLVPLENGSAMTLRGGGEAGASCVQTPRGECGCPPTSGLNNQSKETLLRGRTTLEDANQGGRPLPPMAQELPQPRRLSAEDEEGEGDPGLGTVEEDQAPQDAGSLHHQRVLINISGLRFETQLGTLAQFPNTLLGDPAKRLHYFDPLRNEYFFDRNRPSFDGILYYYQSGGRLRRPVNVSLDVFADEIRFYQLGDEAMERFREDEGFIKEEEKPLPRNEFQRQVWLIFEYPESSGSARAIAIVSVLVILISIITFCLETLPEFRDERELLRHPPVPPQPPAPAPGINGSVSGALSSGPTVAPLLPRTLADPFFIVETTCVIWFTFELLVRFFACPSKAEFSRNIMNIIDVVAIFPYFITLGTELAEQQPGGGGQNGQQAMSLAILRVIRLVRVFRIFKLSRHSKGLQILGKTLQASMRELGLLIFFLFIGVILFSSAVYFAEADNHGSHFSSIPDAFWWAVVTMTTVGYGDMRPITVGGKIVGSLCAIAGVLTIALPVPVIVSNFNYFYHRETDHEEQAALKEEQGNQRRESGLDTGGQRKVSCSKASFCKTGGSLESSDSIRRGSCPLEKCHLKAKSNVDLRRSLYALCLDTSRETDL

[2] = biological target: Potassium voltage-gated channel subfamily A member 4 (Rattus norvegicus) (UniProt P15385); assay: Inhibition of rat Kv1.4 expressed in Xenopus laevis oocytes at 1 uM at -90 mV holding potential by two-electrode voltage clamp assay relative to control; assay type: cell-based
[3] = biological target: Potassium voltage-gated channel subfamily A member 1 (Rattus norvegicus) (UniProt P10499); assay: Inhibition of rat Kv1.1 expressed in Xenopus laevis oocytes at 1 uM at -90 mV holding potential by two-electrode voltage clamp assay relative to control; assay type: cell-based
Potassium voltage-gated channel subfamily A member 1 (Rattus norvegicus), sequence (P10499 whole entry): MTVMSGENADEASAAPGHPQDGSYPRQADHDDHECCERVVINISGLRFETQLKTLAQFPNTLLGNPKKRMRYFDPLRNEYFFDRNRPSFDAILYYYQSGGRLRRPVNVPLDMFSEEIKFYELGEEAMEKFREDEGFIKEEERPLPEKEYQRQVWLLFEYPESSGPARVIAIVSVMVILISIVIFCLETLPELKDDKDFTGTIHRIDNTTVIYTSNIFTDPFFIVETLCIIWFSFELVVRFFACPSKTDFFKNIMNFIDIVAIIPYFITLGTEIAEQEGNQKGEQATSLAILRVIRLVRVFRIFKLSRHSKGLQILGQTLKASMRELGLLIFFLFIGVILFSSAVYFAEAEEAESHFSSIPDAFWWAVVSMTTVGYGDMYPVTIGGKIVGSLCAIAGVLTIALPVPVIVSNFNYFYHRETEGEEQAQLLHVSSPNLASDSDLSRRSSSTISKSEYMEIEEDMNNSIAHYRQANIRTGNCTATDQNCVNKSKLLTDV

[4] = biological target: Potassium voltage-gated channel subfamily A member 6 (Rattus norvegicus) (UniProt P17659); assay: Inhibition of rat Kv1.6 expressed in Xenopus laevis oocytes at 1 uM at -90 mV holding potential by two-electrode voltage clamp assay relative to control; assay type: cell-based
Potassium voltage-gated channel subfamily A member 6 (Rattus norvegicus), sequence (P17659 whole entry): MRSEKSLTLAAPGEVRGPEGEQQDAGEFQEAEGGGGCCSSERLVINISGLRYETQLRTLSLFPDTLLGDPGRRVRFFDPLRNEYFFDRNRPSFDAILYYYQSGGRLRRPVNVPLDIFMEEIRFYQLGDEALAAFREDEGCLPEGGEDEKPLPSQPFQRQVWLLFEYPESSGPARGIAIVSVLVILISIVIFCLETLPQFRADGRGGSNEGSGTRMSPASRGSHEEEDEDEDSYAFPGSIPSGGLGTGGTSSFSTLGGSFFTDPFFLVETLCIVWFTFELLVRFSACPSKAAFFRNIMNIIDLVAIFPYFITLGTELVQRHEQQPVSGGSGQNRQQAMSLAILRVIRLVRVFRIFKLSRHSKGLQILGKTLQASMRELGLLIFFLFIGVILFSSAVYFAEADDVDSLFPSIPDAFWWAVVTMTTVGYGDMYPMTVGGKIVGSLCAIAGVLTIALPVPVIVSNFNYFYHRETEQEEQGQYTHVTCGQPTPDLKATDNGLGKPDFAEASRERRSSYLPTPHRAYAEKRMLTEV

[5] = test system: Potassium voltage-gated channel subfamily H member 1 (Homo sapiens); assay: Inhibition of human Kv10.1 expressed in Xenopus laevis oocytes at 1 uM at -90 mV holding potential by two-electrode voltage clamp assay relative to control
[6] = biological target: Potassium voltage-gated channel subfamily A member 2 (Rattus norvegicus) (UniProt P63142); assay: Inhibition of rat Kv1.2 expressed in Xenopus laevis oocytes at 1 uM at -90 mV holding potential by two-electrode voltage clamp assay relative to control; assay type: cell-based
[7] = biological target: T1, Potassium voltage-gated channel subfamily A member 3 (Homo sapiens, UniProt P22001); assay: Inhibition of human Kv1.3 expressed in CHO cells at -80 mV holding potential by whole cell automated patch clamp method; assay type: cell-based
Procedure, shortened: (§1)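 Human channels stably expressed in CHO cells, dissociated with 0.05% trypsin-EDTA, held in serum-free medium and resuspended in extracellular solution just before recording. Whole-cell QPatch recordings used a -80 mV holding potential and 500 ms steps to +30 mV at 0.067 Hz. Series resistance was 80% compensated with P/n leak subtraction. After 0.1% DMSO vehicle, four escalating concentrations were applied cumulatively.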
Target sequence in this assay (P22001 whole entry): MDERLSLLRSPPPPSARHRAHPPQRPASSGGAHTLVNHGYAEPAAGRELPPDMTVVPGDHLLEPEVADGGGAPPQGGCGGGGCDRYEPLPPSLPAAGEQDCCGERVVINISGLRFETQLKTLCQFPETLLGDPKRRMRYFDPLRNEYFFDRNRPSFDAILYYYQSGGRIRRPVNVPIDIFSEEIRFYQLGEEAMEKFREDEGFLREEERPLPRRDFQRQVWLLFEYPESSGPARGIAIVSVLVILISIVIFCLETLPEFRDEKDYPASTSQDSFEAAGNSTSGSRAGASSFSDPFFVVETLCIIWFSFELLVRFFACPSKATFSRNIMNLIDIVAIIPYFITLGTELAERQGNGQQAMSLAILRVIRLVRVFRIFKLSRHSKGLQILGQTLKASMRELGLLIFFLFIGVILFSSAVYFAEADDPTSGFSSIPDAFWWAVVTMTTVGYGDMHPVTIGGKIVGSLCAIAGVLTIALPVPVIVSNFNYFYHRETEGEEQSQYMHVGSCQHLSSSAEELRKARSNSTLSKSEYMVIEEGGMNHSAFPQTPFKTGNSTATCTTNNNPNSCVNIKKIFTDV

[8] = biological target: T1, Potassium voltage-gated channel subfamily A member 3; assay: Inhibition of human Kv1.3 expressed in Xenopus laevis oocytes at 1 uM at -90 mV holding potential by two-electrode voltage clamp assay relative to control
[9] = biological target: Potassium voltage-gated channel subfamily A member 4 (Homo sapiens, UniProt P22459); assay: Inhibition of human Kv1.4 expressed in CHO cells at -80 mV holding potential by whole cell automated patch clamp method; assay type: cell-based; procedure, shortened: as §1
[10] = biological target: Potassium voltage-gated channel subfamily A member 2 (Homo sapiens, UniProt P16389); assay: Inhibition of human Kv1.2 expressed in CHO cells at -80 mV holding potential by whole cell automated patch clamp method; assay type: cell-based; procedure, shortened: as §1
Potassium voltage-gated channel subfamily A member 2, sequence (P16389 whole entry): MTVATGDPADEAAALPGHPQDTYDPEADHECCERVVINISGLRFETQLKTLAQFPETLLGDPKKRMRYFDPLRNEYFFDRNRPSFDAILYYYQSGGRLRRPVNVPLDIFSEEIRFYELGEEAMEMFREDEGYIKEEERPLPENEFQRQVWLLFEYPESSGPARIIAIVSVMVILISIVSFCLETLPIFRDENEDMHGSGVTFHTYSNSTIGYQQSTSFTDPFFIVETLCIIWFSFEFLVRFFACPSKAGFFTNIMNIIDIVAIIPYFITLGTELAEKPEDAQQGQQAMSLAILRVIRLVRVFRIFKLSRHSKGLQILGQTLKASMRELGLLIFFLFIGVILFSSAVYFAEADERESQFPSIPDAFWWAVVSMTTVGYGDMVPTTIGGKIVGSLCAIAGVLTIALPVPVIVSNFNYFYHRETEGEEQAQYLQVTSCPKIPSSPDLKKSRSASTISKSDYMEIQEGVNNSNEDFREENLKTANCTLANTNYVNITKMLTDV

[11] = biological target: Potassium voltage-gated channel subfamily A member 6 (Homo sapiens, UniProt P17658); assay: Inhibition of human Kv1.6 expressed in CHO cells at -80 mV holding potential by whole cell automated patch clamp method; assay type: cell-based; procedure, shortened: as §1
Potassium voltage-gated channel subfamily A member 6 (Homo sapiens, UniProt P17658), sequence (P17658 whole entry): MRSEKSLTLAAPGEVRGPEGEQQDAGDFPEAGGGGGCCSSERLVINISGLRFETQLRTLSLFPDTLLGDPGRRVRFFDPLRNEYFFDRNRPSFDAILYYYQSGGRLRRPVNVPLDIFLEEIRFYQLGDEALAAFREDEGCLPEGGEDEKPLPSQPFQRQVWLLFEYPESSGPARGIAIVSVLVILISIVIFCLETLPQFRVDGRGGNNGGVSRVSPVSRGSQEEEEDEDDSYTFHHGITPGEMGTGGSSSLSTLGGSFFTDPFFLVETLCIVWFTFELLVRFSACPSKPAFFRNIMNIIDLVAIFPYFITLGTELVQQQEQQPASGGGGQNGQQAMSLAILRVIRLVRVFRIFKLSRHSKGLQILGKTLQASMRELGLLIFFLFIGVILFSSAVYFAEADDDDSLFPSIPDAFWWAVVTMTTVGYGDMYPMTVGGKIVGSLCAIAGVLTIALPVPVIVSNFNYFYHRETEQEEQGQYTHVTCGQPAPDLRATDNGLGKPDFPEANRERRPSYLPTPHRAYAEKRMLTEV

[12] = biological target: Potassium voltage-gated channel subfamily A member 5 (Homo sapiens, UniProt P22460); assay: Inhibition of human Kv1.5 expressed in CHO cells at -80 mV holding potential by whole cell automated patch clamp method; assay type: cell-based
[13] = biological target: Potassium voltage-gated channel subfamily A member 1 (Homo sapiens, UniProt Q09470); assay: Inhibition of human Kv1.1 expressed in CHO cells at -80 mV holding potential by whole cell automated patch clamp method; assay type: cell-based; procedure, shortened: as §1
Potassium voltage-gated channel subfamily A member 1, sequence (Q09470 whole entry): as the sequence (P10499 whole entry) above, with A9V, I202V, T213N, I449M, A471V, G476A, A480T, T481A, D482N counted along it

[14] = biological target: Potassium voltage-gated channel subfamily A member 6 (Rattus norvegicus, UniProt P17659); assay: Inhibition of rat Kv1.6 expressed in Xenopus laevis oocytes at -90 mV holding potential by two-electrode voltage clamp assay; assay type: cell-based
Potassium voltage-gated channel subfamily A member 6 (Rattus norvegicus, UniProt P17659), sequence (P17659 whole entry): as the sequence (P17659 whole entry) above
Procedure, shortened: (§2)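 Stage V-VI Xenopus laevis oocytes were injected with 50 nL cRNA (1 ng/nL). Currents were recorded by two-electrode voltage clamp. IC50 values come from at least 3 independent experiments and are given as mean ± standard error.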

[15] = biological target: T1, Potassium voltage-gated channel subfamily A member 3; assay: Inhibition of human Kv1.3 expressed in Xenopus laevis oocytes at -90 mV holding potential by two-electrode voltage clamp assay
Target sequence in this assay (P22001 whole entry, looked up): as the sequence (P22001 whole entry) above

[16] = biological target: Potassium voltage-gated channel subfamily A member 4 (Rattus norvegicus, UniProt P15385); assay: Inhibition of rat Kv1.4 expressed in Xenopus laevis oocytes at -90 mV holding potential by two-electrode voltage clamp assay; assay type: cell-based; procedure, shortened: as §2

Structure (SMILES) | inhibition [1] | inhibition [2] | inhibition [3] | inhibition [4] | inhibition [5] | inhibition [6] | IC50 [7] [µM] | inhibition [8] | IC50 [9] [µM] | IC50 [10] [µM] | IC50 [11] [µM] | IC50 [12] [µM] | IC50 [13] [µM] | IC50 [14] [µM] | IC50 [15] [µM] | IC50 [16] [µM]
CC(C)(C)OC(=O)N1CCC(C(=O)NC/C=C/c2c[nH]c(N)n2)CC1 | inactive | inactive | inactive | inactive | inactive | inactive | > 30 | inactive |  |  |  |  |  |  |  | 
O=c1ccc2c(OCCCCOc3ccccc3)c3ccoc3cc2o1 |  |  |  |  |  |  |  |  | 0.17 | 0.45 | 0.13 | 0.088 | 0.25 |  |  | 
Nc1nc(/C=C/CNC(=O)c2cc(Br)c[nH]2)c[nH]1 | 10% | 11% | inactive | 22% | inactive | inactive | 2.5 | 32% | 5.3 | > 30 | 3.7 | 7.6 | > 30 |  |  | 
Nc1nc(CCCNC(=O)C2Cc3ccccc3N2)c[nH]1 (stereo not given) | inactive | inactive | inactive | inactive | inactive | inactive | > 30 | inactive |  |  |  |  |  |  |  | 
Nc1ncc(/C=C/CNC(=O)c2cc(Br)c(Br)[nH]2)[nH]1 [OROIDIN] | inactive | 32% | inactive | inactive | inactive | 10% | 4.7 | 58% | 2.1 | > 30 | 4.9 | 16 | > 30 | > 10 | 0.82 | 5.7
Nc1ncc(/C=C/CNC(=O)c2ccc[nH]2)[nH]1 [CLATHRODIN] | inactive | inactive | inactive | inactive | inactive | inactive | > 30 | inactive | > 30 | > 30 | > 30 | > 30 | > 30 |  |  | 
Cc1[nH]c(C(=O)NC/C=C/c2c[nH]c(N)n2)cc1Br | inactive | 46% | inactive | 63% | inactive | inactive | 25 | inactive | 12 | > 30 | 11 | > 30 | > 30 | 9.8 | > 10 | 0.38
Nc1nc(CCCNC(=O)c2cc(Br)c(Br)[nH]2)c[nH]1 | inactive | inactive | inactive | inactive | inactive | inactive | > 30 | inactive |  |  |  |  |  |  |  | 
Nc1nc(/C=C/CNC(=O)c2cccnc2)c[nH]1 | inactive | inactive | inactive | inactive | inactive | inactive | > 30 | inactive |  |  |  |  |  |  |  | 
Nc1nc(CCCNC(=O)c2cc3ccccc3[nH]2)c[nH]1 | inactive | inactive | inactive | inactive | inactive | inactive |  | inactive |  |  |  |  |  |  |  | 
Nc1nc(/C=C/CNC(=O)c2cc(Cl)c(Cl)[nH]2)c[nH]1 | 62% | 90% | inactive | inactive | inactive | inactive | 1.4 | inactive | 1.5 | > 30 | 1.6 | 6.1 | > 30 | 0.17 | > 10 | 0.6

The remaining lines, values ahead:

inhibition [1] | inhibition [2] | inhibition [3] | inhibition [4] | inhibition [5] | inhibition [6] | IC50 [7] [µM] | inhibition [8] | IC50 [9] [µM] | IC50 [10] [µM] | IC50 [11] [µM] | IC50 [12] [µM] | IC50 [13] [µM] | IC50 [14] [µM] | IC50 [15] [µM] | IC50 [16] [µM] | Structure (SMILES)
inactive | inactive | inactive | inactive | inactive | inactive | > 30 | inactive |  |  |  |  |  |  |  |  | COc1ccc2[nH]c(C(=O)NC/C=C/c3c[nH]c(N)n3)cc2c1
72% | 71% | 68% | inactive | inactive | inactive | 25 | inactive | 15 | > 30 | 17 | > 30 | > 30 | > 10 | > 10 | 0.73 | Cc1[nH]c(C(=O)NC/C=C/c2c[nH]c(N)n2)cc1Cl
inactive | inactive | inactive | inactive | inactive | inactive | 9 | inactive | 17 | > 30 | 24 | > 30 | > 30 |  |  |  | Nc1nc(/C=C/CNC(=O)c2cc3cc(Cl)ccc3[nH]2)c[nH]1
inactive | inactive | inactive | 42% | inactive | inactive | 21 | inactive | 13 | > 30 | 14 | > 30 | > 30 |  |  |  | Nc1nc(/C=C/CNC(=O)c2cc3ccccc3[nH]2)c[nH]1
inactive | inactive | inactive | inactive | inactive | inactive | 14 | 28% | 8.8 | > 30 | 7.9 | > 30 | > 30 |  |  |  | Nc1nc(/C=C/CNC(=O)c2cc3cc(F)ccc3[nH]2)c[nH]1
inactive | 33% | inactive | 41% | inactive | inactive | 17 | inactive | 12 | > 30 | 29 | > 30 | > 30 | > 10 | > 10 | 0.23 | Cc1[nH]c(C(=O)NC/C=C/c2c[nH]c(N)n2)c(Br)c1Br
inactive | inactive | 22% | inactive | inactive | inactive | > 30 | 28% |  |  |  |  |  |  |  |  | Nc1nc(/C=C/CNC(=O)C2CCNCC2)c[nH]1
